Measured values of several laboratories.
Compare with care: the assays were run in different laboratories.
Target: Focal adhesion kinase 1 (PTK2, Homo sapiens, UniProt Q05397)

The inhibition of `COc1cc(-c2cc(-c3ccc(N4CCNCC4)cc3)cnc2C)cc(OC)c1OC` is reported as 16% (enzyme activity, inhibitor; 1 µM).
For `COc1cc2ncnc(Nc3ccc(Oc4ccccc4)cc3C)c2cc1OC`, the inhibition was 5% (enzyme activity, inhibitor; 1 µM).
With `Cc1nc(C2CCN(C(=O)c3ccc(OC(F)(F)F)cc3N)CC2)c2ncc(N3CCN(C)CC3)cc2n1` the remaining binding was 91% (cell-free assay, competition with immobilised ligand; 1 µM).
The remaining activity of `CCCOc1ccc(OC)c(F)c1C(=O)c1ccc(C(=O)N[C@@H]2CNC[C@H]2NC(=O)c2ccc3[nH]ncc3c2)cc1` is reported as 103% (enzyme activity, inhibitor; 10 µM).
`CN(c1nccc(-c2cnn3ncccc23)n1)C1CC1` gave a remaining signal of 100% (cell-free assay; 1 µM).
`Cc1ccc(NC(=O)c2ccc(CN3CCN(C)CC3)cc2)cc1Nc1nccc(-c2cncc(-c3oncc3C)c2)n1` gave a remaining activity of ≤ 50% (enzyme activity, inhibitor; 0.5 µM).
For `COc1ccnn2ncc(-c3ccnc(N(C)C)n3)c12`, the remaining signal was 100% (cell-free assay; 1 µM).
`C[C@H](c1cccc(C#N)c1)n1cc(Cl)cc(C(N)=O)c1=N` has a remaining binding of 100% (cell-free assay, competition with immobilised ligand; 1 µM).
For `Cc1cc(NC(=O)c2cccc3cc(-c4cccc5[nH]nc(N)c45)ccc23)ccc1F`, the activity vs control was 98% (enzyme activity, inhibitor; 0.1 µM).
For `CNCc1ccccc1-c1csc([C@@H](C)Nc2nc(C)nc3cc(OC)c(OC)cc23)c1`, the remaining binding was 86% (cell-free assay, competition with immobilised ligand; 1 µM).
`Cc1ccc(NC(=O)c2ccc(C)c(C(F)(F)F)c2)cc1C#Cc1nn(C2CCC(O)CC2)c2ncnc(N)c12` (centres unmarked) has a remaining signal of 45% (cell-free assay; 10 µM).
The remaining signal of `CNC(=O)c1cc(Oc2ccc(NC(=O)Nc3ccc(Cl)c(C(F)(F)F)c3)cc2)ccn1` is reported as 102% (cell-free assay; 0.5 µM).
For `O=C(CSc1nc2nccnc2c(=O)n1CCc1ccccc1)Nc1nccs1`, the inhibition was 6% (enzyme activity, inhibitor; 10 µM).
For `Cc1ccc(Nc2nccc(N(C)c3ccc4c(C)n(C)nc4c3)n2)cc1S(N)(=O)=O`, the inhibition was 73% (enzyme activity, inhibitor; 10 µM).
The remaining activity of `Cc1cnc(NC2CCOCC2)nc1-n1cnc(C(=O)NC(CN)c2cc(F)cc(Cl)c2)c1` (centres unmarked) is reported as 102% (enzyme activity, inhibitor, radiometric; 1 µM).
`O=C(Nc1cnn(-c2csc(C(=O)NC3COC3)c2)c1)Nc1ccccc1Cl` has a remaining activity of 95.7% (enzyme activity, inhibitor; 5 µM).
With `CCCS(=O)(=O)Nc1ccc(F)c(C(=O)c2c[nH]c3ncc(-c4ccc(Cl)cc4)cc23)c1F` the inhibition was < 10% (enzyme activity, inhibitor; 1 µM).
With `COc1cc2nccc(Oc3ccc(NC(=O)c4c5n(n(-c6ccc(F)cc6)c4=O)CCCC5)cc3)c2cc1OC` the inhibition was -10% (enzyme activity, inhibitor; 0.1 µM).
`C[C@H](c1ccnc(Nc2nc3ccc(-c4cc(N(C)C)ncn4)cc3[nH]2)c1)N1CCN(C(=O)CC(F)(F)F)CC1` gave a remaining binding of 100% (cell-free assay, competition with immobilised ligand; 0.1 µM).
For `Cc1[nH]c(/C=C2\C(=O)Nc3ccc(F)cc32)c(C)c1C(=O)N[C@H]1CCN(C(=O)N(C)C)C1`, the remaining activity was 27% (enzyme activity, inhibitor; 1 µM).
`F[C@@H]1CCN(c2nccc(-c3cnn4ncccc34)n2)C1` has a remaining signal of 100% (cell-free assay; 1 µM).
`O=S(=O)(NC1CCC(c2cc(F)ccc2F)(S(=O)(=O)c2ccc(Cl)cc2)CC1)C(F)(F)F` (centres unmarked) gave a remaining binding of 90% (cell-free assay, competition with immobilised ligand; 1 µM).
`CC(C)(C)c1nc(-c2cccc(NS(=O)(=O)c3c(F)cccc3F)c2F)c(-c2ccnc(N)n2)s1` gave a remaining activity of 89% (enzyme activity, inhibitor, radiometric; 1 µM).
With `N#CC1(c2ccccn2)CCN(Cc2cc(C(=O)N3CCCC3)c(=O)n3ccccc23)CC1` the remaining binding was 89% (cell-free assay, competition with immobilised ligand; 1 µM).
The remaining signal of `N#CCCc1ccc2c(c1)-c1[nH]c3ccc([N+](=O)[O-])cc3c1CC(=O)N2` is reported as 82.2% (cell-free assay; 0.5 µM).
For `CC1=C(C#N)C(c2ccc3c(c2)c(NC(=O)c2ccccc2C)nn3C)C(C#N)=C(C)N1`, the remaining binding was 94% (cell-free assay, competition with immobilised ligand; 1 µM).
With `O=C1Nc2ccc(Cl)cc2C1=Cc1cc(Cl)c(O)c(Cl)c1` the remaining signal was 91.5% (cell-free assay; 0.5 µM).
For `CC(=O)N1CCC(c2ccc(C(=O)NC(=N)N)cc2C(F)(F)F)CC1`, the remaining binding was 100% (cell-free assay, competition with immobilised ligand; 1 µM).
With `C=CC(=O)Nc1cc(Nc2nccc(Nc3cc(Cl)c(F)cc3C(C)(C)O)n2)c(OC)cc1N1CC[C@@H](N(C)C)C1` the inhibition was 74% (enzyme activity, inhibitor; 1 µM).
